Results pooled from the literature.
Compare with care: the assays were run in different laboratories.
Target: Protein-tyrosine kinase 6 (PTK6, Homo sapiens, UniProt Q13882)

| Structure (SMILES) | assay | conditions | endpoint | result |
| --- | --- | --- | --- | --- |
| CNC(=O)c1cc2c(Oc3ccc(NC(=O)C4(C(=O)Nc5ccc(F)cc5)CC4)cc3)ccnc2cc1OC | enzyme activity, inhibitor, radiometric | 1 µM | inhibition | 98% |
| C=CC(=O)Nc1cc(Nc2nccc(Nc3cc(Cl)c(F)cc3C(C)(C)O)n2)c(OC)cc1N1CC[C@@H](N(C)C)C1 | enzyme activity, inhibitor | 1 µM | inhibition | 63% |
| Nc1nc(Nc2ccc(S(N)(=O)=O)cc2)nn1C(=O)c1c(F)cccc1F | cell-free assay | 0.5 µM | remaining signal | 83.9% |
| CC(C)(C)c1nc(-c2cccc(NS(=O)(=O)c3c(F)cccc3F)c2F)c(-c2ccnc(N)n2)s1 | enzyme activity, inhibitor, radiometric | 1 µM | remaining activity | 26% |
| Cc1ccc(Nc2nccc(N(C)c3ccc4c(C)n(C)nc4c3)n2)cc1S(N)(=O)=O | enzyme activity, inhibitor | 0.3 µM | inhibition | 23% |
| CS(=O)(=O)c1cc(C2(NC(=O)c3cncc4c3cnn4-c3ccc(F)cc3)CC2)ccn1 | cell-free assay, competition with immobilised ligand | 1 µM | remaining binding | 80% |
| Cc1ccc(C(=O)NCc2ccsc2)cc1C#Cc1cn(C(C)C)c2ncnc(N)c12 | enzyme activity, inhibitor | 1 µM | activity vs control | 7% |
| CN(c1ccnc(CNc2nc(Nc3ccc4c(c3)CC(=O)N4)ncc2C(F)(F)F)n1)S(C)(=O)=O | cell-free assay, competition with immobilised ligand | 1 µM | remaining binding | 100% |
| Cc1cnc(NC2CCOCC2)nc1-n1cnc(C(=O)NC(CN)c2cc(F)cc(Cl)c2)c1 (stereo not shown) | enzyme activity, inhibitor, radiometric | 1 µM | remaining activity | 127% |
| O=C1CCc2cc(Nc3cc(OC4CCOCC4)c([N+](=O)[O-])cc3Cl)ccc2N1 | cell-free assay, competition with immobilised ligand | 1 µM | remaining binding | 100% |
| FC(F)(F)Oc1cccc(-c2cnc3ccc(-c4ccncc4)nn23)c1 | enzyme activity, inhibitor, radiometric | 1 µM | activity vs control | 72% |
| O=C1NC(=O)c2cc(Nc3ccc(F)cc3)c(Nc3ccc(F)cc3)cc21 | cell-free assay | 0.5 µM | remaining signal | 95.1% |
| Cc1cc(C)c(-n2ccn3nc(-c4cccnc4)cc23)cc1NC(=O)c1cc(C#N)cc(S(F)(F)(F)(F)F)c1 | cell-free assay, competition with immobilised ligand | 0.1 µM | remaining binding | 99.5% |
| CNC(=O)c1cc(Oc2ccc(NC(=O)Nc3ccc(Cl)c(C(F)(F)F)c3)cc2)ccn1 | enzyme activity, inhibitor | 10 µM | inhibition | 58% |
| CC(=O)C1=C(C)N(c2cccc(C(F)(F)F)c2)C(=O)N[C@@H]1c1ccc(C#N)nc1 | cell-free assay, competition with immobilised ligand | 1 µM | remaining binding | 100% |
| Nc1ncnc2occ(-c3ccc(NC(=O)Nc4cc(C(F)(F)F)ccc4F)cc3)c12 | cell-free assay, inhibitor | 20 µM | remaining signal | 20% |
| CNC(=O)Nc1ccc2c(c1)[C@@]1(CC2)OC(=O)N(CC(=O)N(Cc2ccc(F)cc2)[C@@H](C)C(F)(F)F)C1=O | cell-free assay, competition with immobilised ligand | 1 µM | remaining binding | 90% |
| COc1cc2ncnc(Nc3ccc(Oc4ccccc4)cc3C)c2cc1OC | enzyme activity, inhibitor | 1 µM | inhibition | 95% |
| COc1cc(Nc2cnc(C#N)c(O[C@H](C)CN(C)C)n2)ncc1-c1cnn(C)c1 | enzyme activity, inhibitor, radiometric | 10 µM | remaining activity | 91% |
| O=C1Nc2ccc(Cl)cc2C1=Cc1cc(Cl)c(O)c(Cl)c1 | cell-free assay | 0.5 µM | remaining signal | 73.8% |
| CCCOc1ccc([C@@H]2[C@@H](C(=O)O)[C@H](c3ccc4c(c3)OCO4)CN2CC(=O)Nc2c(CC)cccc2CC)cc1 | cell-free assay, competition with immobilised ligand | 1 µM | remaining binding | 83% |
| O=C(Nc1cnn(-c2csc(C(=O)NC3COC3)c2)c1)Nc1ccccc1Cl | enzyme activity, inhibitor | 5 µM | remaining activity | 118% |
| COc1cc(/C=C/C(=O)CC(=O)/C=C/c2ccc(O)c(OC)c2)ccc1O | enzyme activity, inhibitor | 1 µM | activity vs control | 85% |
| CC/C(=N\NC(=O)NCc1cccc(O)c1)c1ccc(O)c(C)c1O | enzyme activity, inhibitor | 0.1 µM | inhibition | -3% |
| CS(=O)(=O)N1CCCC(NC(=O)[C@H](CCC2CCCCC2)NC(=O)c2ccc(CNc3ncnc4c3nnn4-c3ccccc3)cc2)C1 (stereo partly shown) | cell-free assay, competition with immobilised ligand | 0.1 µM | remaining binding | 76% |
| Cc1ccc(C(=O)Nc2ccc(CN3CCN(C)CC3)c(C(F)(F)F)c2)cc1C#Cc1cnc2cccnn12 | enzyme activity, inhibitor | 23.5 nM | remaining activity | 95% |
| CN(C)C1CCN(CC#Cc2nn(C3CCCC3)c3nc(NCc4ccccc4)ncc23)C1 (stereo not shown) | enzyme activity, inhibitor, FRET | 0.1 µM | inhibition | -2% |
| CCN(CC)CCNC(=O)c1c(C)[nH]c(/C=C2\C(=O)Nc3ccc(F)cc32)c1C | enzyme activity, inhibitor | 0.3 µM | inhibition | 6% |
